Data reported in ChEMBL document CHEMBL1158958, “Studies on inhibitors of skin tumor promotion, IX. Neolignans from Magnolia officinalis” (J Nat Prod, 1991).

Assays:
[1] = system: Raji; experiment: Inhibition of 12-O-tetradecanoylphorbol-13-acetate-induced EBV-early antigen activation in human Raji cells at 500 molar ratio after 48 hrs relative to TPA; format: cell-based; set-up: scale not given: the % may be the effect or the level left; conditions: human gammaherpesvirus 4
Procedure, shortened: (§1)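 Raji indicator cells kept 48 h at 37° in 1 ml medium with n-butyric acid (4 mM, co-inducer), TPA (20 ng/ml, […]) and test compound in DMSO, dosed as mol ratio to TPA. EA-positive cells were found by indirect immunofluorescence on smears with high-titer EBV-positive NPC patient sera. At least 500 cells counted per assay, repeated twice. Induction is expressed relative to the butyric acid+TPA positive control (100%).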

[2] = Cytotoxicity against human Raji cells assessed as cell viability at 500 molar ratio; format: cell-based; conditions: read-out: Activity
Procedure, shortened: (§2)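 Raji cell viability read in the same EBV-EA run: 48 h at 37° with n-butyric acid (4 mM) and TPA ([…]) plus test compound in DMSO, dosed as mol ratio to TPA. Viability is given alongside the relative EA activation values.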

[3] = Cytotoxicity against human Raji cells assessed as cell viability at 1000 molar ratio; format: cell-based; conditions: read-out: Activity; procedure, shortened: as §2
[4] = Cytotoxicity against human Raji cells assessed as cell viability at 100 molar ratio; format: cell-based; conditions: read-out: Activity; procedure, shortened: as §2
[5] = system: Raji; experiment: Inhibition of 12-O-tetradecanoylphorbol-13-acetate-induced EBV-early antigen activation in human Raji cells at 100 molar ratio after 48 hrs relative to TPA; format: cell-based; set-up: scale not given: the % may be the effect or the level left; conditions: human gammaherpesvirus 4; procedure, shortened: as §1
[6] = system: Raji; experiment: Inhibition of 12-O-tetradecanoylphorbol-13-acetate-induced EBV-early antigen activation in human Raji cells at 1 molar ratio after 48 hrs relative to TPA; format: cell-based; set-up: scale not given: the % may be the effect or the level left; conditions: human gammaherpesvirus 4; procedure, shortened: as §1
[7] = system: Raji; experiment: Inhibition of 12-O-tetradecanoylphorbol-13-acetate-induced EBV-early antigen activation in human Raji cells at 1000 molar ratio after 48 hrs relative to TPA; format: cell-based; set-up: scale not given: the % may be the effect or the level left; conditions: human gammaherpesvirus 4; procedure, shortened: as §1
[8] = system: Raji; experiment: Inhibition of 12-O-tetradecanoylphorbol-13-acetate-induced EBV-early antigen activation in human Raji cells at 10 molar ratio after 48 hrs relative to TPA; format: cell-based; set-up: scale not given: the % may be the effect or the level left; conditions: human gammaherpesvirus 4; procedure, shortened: as §1
[9] = Cytotoxicity against human Raji cells assessed as cell viability at 1 molar ratio; format: cell-based; conditions: read-out: Activity; procedure, shortened: as §2
[10] = Cytotoxicity against human Raji cells assessed as cell viability at 10 molar ratio; format: cell-based; conditions: read-out: Activity; procedure, shortened: as §2
[11] = system: Mus musculus; experiment: Inhibition of DMBA-induced/TPA-promoted carcinogenesis in ICR mouse assessed as reduction of skin papillomas per mouse at 85 nmol administered twice weekly after 1 week of initiation measured after 20 weeks; format: functional; set-up: scale not given: the % may be the effect or the level left
Procedure, shortened: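 Female ICR mice, 7 weeks old, 15 per group, had shaved backs. They were initiated with DMBA (100 µg, […]) in Me2CO, then promoted from 1 week later with TPA (1 µg, […]) in Me2CO twice weekly, with test agent given with TPA. Papilloma incidence and average papillomas per mouse were scored against the TPA-alone control.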

SMILES	Activity [1]	viability at 500 molar ratio [2]	viability at 1000 molar ratio [3]	viability at 100 molar ratio [4]	Activity [5]	Activity [6]	Activity [7]	Activity [8]	viability at 1 molar ratio [9]	viability at 10 molar ratio [10]	Activity [11]
CC1=CC[C@H](C(C)C)C=C1 [ALPHA-PHELLANDRENE]	93.7%	> 80%	> 80%	> 80%	100%	100%	78.5%	100%	> 80%	> 80%	–
C=C1CCC[C@]2(C)CC[C@@H](C(C)(C)O)C[C@@H]12 [BETA-EUDESMOL]	68.9%	> 80%	> 80%	> 80%	83.8%	100%	40.1%	100%	> 80%	> 80%	–
C=CCc1ccc(O)c(-c2ccc(O)c(CC=C)c2)c1 [HONOKIOL]	18.5%	> 80%	60%	> 80%	69.4%	100%	0%	90.1%	> 80%	> 80%	–
C=CCc1ccc(O)c(-c2cc(CC=C)ccc2O)c1 [MAGNOLOL]	0%	> 80%	70%	> 80%	31.2%	94.4%	0%	56.9%	> 80%	> 80%	40%
C=CCc1ccc(O)c(-c2cc(CC=C)cc(C3C=C(C)CC[C@@H]3C(C)C)c2O)c1 (stereo partly specified) [MONOTERPENYL MAGNOLOL]	20.9%	> 80%	60%	> 80%	82.6%	100%	11.6%	100%	> 80%	> 80%	–
